Screening data (PubChem)
SKN-1 inh: inhibitors of C. elegans SKN-1; C. elegans VP596 Pgst-4::GFP/RFP ratio, acrylamide-induced, 24 h; inhibition, % at 21.8 µM; hit rate 0.49% among 360,000;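 active = interference check ratio from 0.5 to 1.5 plus GFP to RFP signal ratio inhibition reaching or exceeding a fixed threshold, cut at about 30% in these data, passing the limit was not always enough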
iPSC survival up: hiPSC single-cell survival enhancement; ATPlite luminescence; 100% = ROCK inhibitor wells, 0% = DMSO; survival enhancement, % at 20 µM; hit rate 0.044% among 360,000; AID 602274; in the data active = survival enhancement above about 18%;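 also: cells exposed to compounds for 16 hours before the ATP read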
MT1-MMP act inh: MT1-MMP (human) activation inhibition; GFP/RFP ratio change, % at 20 µM; AID 651647; HT1080 RFP-PRO-GFP cells, GFP/RFP ratio fluorescence, overnight; percent of plate control window, DMSO zero; P50281; hit rate 0.061% among 360,000;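 active = GFP/RFP ratio change of at least 30% with cell ATP level not reduced by more than half and red fluorescence within 50% of control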
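Read-out: GFP/RFP fluorescence ratio; Test system: RFP-PRO-GFP reporter HT1080 cells; Compound dosing: single-point 20 µM compound, 1% DMSO; Times: overnight compound exposure at 37 °C.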
FAS-TE inh: FAS thioesterase (human) inhibition | recombinant FAS-TE, OMFH fluorogenic substrate, fluorescence endpoint | P49327 | hit rate 0.67% among 360,000 | inhibition, % at 15 µM | AID 602261;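 active = compounds whose normalised, plate-corrected inhibition of enzyme fluorescence in the single-dose primary screen is 50% or more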
DAGLB inh: blocks human DAGLB lipase activity. Q8NCG7. HEK293T DAGLB membrane lysate, EnzChek fluorogenic substrate. inhibition, % at 5.17 µM. hit rate 0.059% among 340,000. AID 504411; in the data active = inhibition above about 34%
FAS-TE inh conf: FAS thioesterase (human) inhibition, confirmation. hit rate 45% among 2,300. inhibition, % at 15 µM. recombinant FAS-TE, OMFH fluorogenic substrate, fluorescence. AID 624325. shares compounds with FAS-TE inh;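 active = compounds inhibiting the enzyme by at least 50% at 15 µM in any one of the replicates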
MT1-MMP act val: validation of inhibitors of human MT1-MMP activation; shares compounds with MT1-MMP act inh; HT1080 RFP-PRO-GFP cells, GFP and RFP fluorescence ratio, overnight; inhibition, % at 20 µM; hit rate 10% among 200;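 active = inhibition of at least 50% in the primary cell screen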
Hits are given with their value; . = inactive; / = no result given. Hits are enriched below; roughly 1.3% of the tested compounds scored in any of these assays.

SMILES	SKN-1 inh	iPSC survival up	MT1-MMP act inh	FAS-TE inh	DAGLB inh	FAS-TE inh conf	others
COc1ccc(-c2nn(CCC#N)cc2C(=O)Nc2ccc(C(C)=O)cc2)cc1[N+](=O)[O-]	.	.	.	85	.	91
CCOC(=O)[C@]12Cc3cc(C)ccc3[C@H]1N(C1CCCCC1)C(=O)c1ccccc12	.	.	.	82	/	33
COc1cc2c(cc1OC)C13CCN4C=C5CCOC6CC(=O)N2C1C6C5CC43 (stereo unspecified)	.	.	.	.	.	/
COc1cccc(CNCCc2cccc(F)c2)c1OC	.	.	.	.	.	/
O=c1oc2ccccc2c(O)c1C(c1ccc([N+](=O)[O-])cc1)c1c(O)c2ccccc2oc1=O	.	.	.	76	.	82
COc1cc2c(cc1OC)-c1c(OC)c(OC)cc3c1[C@H](C2)N(C)CC3	.	.	50	.	.	/	MT1-MMP act val=.
CCOC(=O)[C@]12Cc3cc(C)ccc3[C@H]1N(CCC(=O)OC)C(=O)c1ccccc12	.	.	.	.	/	/
C=CCOC(=O)C1C(C(=O)O)C2(Cl)C(Cl)=C(Cl)C1(Cl)C2(Cl)Cl (stereo unspecified)	.	.	.	.	.	/
CC(C)=CCN1CC[C@@]2(C)c3cc(O)ccc3C[C@@H]1C2C (stereo partly specified)	.	.	.	.	.	/
CCOC(=O)[C@]12Cc3cc(OC)ccc3[C@H]1N(C)C(=O)c1cc(OC)ccc12	.	.	.	.	/	/
Cc1ccc(CN2Cc3ccc(Br)cc3-n3nncc3C2)cc1	.	.	.	.	/	/
OCCNc1c2c(nc3ccccc13)CCCC2	.	.	.	.	.	/
O=c1[nH]c(=O)n(-c2ccccc2F)c(O)c1C=NCCC1=CCCCC1	.	.	.	.	.	/
O=C(NC1CCCCC1)N1Cc2ccccc2-n2nncc2C1	.	.	.	.	.	/
COc1cc(/C=C2\C[C@H]3[C@@H]4CC=C5C[C@@H](N6CCCC6)CC[C@]5(C)[C@H]4CC[C@]3(C)[C@H]2O)cc(OC)c1OC	.	.	.	.	.	/
Cc1sc2c(c1C)C(c1ccc(C(C)(C)C)cc1)=NCC(=O)N2CC(=O)Nc1nccs1	.	.	.	.	.	/
CNc1ccc2nc3ccccc3[n+](C)c2c1	.	.	67	.	.	/	MT1-MMP act val=.
O=C(C1CC(c2ccc(F)cc2)=NO1)N1CCC2(CC1)OCCO2 (stereo unspecified)	.	.	.	.	.	/
CCN(CCCl)c1cc(CN(C)C)cc(NC(=O)c2ccc(C(=O)Nc3cc(CN(C)C)cc(N(CC)CCCl)c3)cc2)c1	.	.	.	51	.	.
CCn1cc(CN2CCCC(C(=O)c3sccc3C)C2)cn1 (stereo unspecified)	.	.	.	.	.	/
CN1C(=O)C(=Cc2ccc(Sc3ccccc3)o2)C(=O)N(C)C1=O	.	.	33	.	.	/	MT1-MMP act val=.
C[n+]1c2ccccc2nc2ccc(NCCO)cc21	.	.	55	.	.	/	MT1-MMP act val=.
CCCCCN1C(=O)c2cc(OC)ccc2[C@@]2(C(=O)OCC)Cc3cc(OC)ccc3[C@@H]12	.	.	.	52	/	.
CCOC(=O)[C@]12Cc3cc(Cl)ccc3[C@H]1N(C)C(=O)c1cc(OC)ccc12	.	.	.	.	/	/
COC(=O)OCC12CCC(O1)C1(C)C(=O)OCC21 (stereo unspecified)	.	.	.	.	.	/
SMILES	SKN-1 inh	iPSC survival up	MT1-MMP act inh	FAS-TE inh	DAGLB inh	FAS-TE inh conf	others
COC(=O)C1=C(c2ccc(-c3ccccc3)c(F)c2)C[C@@H]2CC[C@H]1N2C(=O)NC1Cc2ccccc2C1	.	.	.	53	.	.
CN1CCCN(C(=O)COc2ccccc2Br)CC1	.	.	.	.	.	/
C[N+]1=C(/C=C/Nc2ccccc2)C(C)(C)c2ccccc21	.	.	38	.	.	/	MT1-MMP act val=.
OCCOCC#CCN1CCOCC1	.	.	.	.	.	/
CCC(C)N1C(=O)/C(=C\c2ccc(N3CCCCCC3)cc2)C(=O)NC1=S (stereo unspecified)	.	.	33	.	.	/	MT1-MMP act val=.
CCOC(=O)[C@]12Cc3ccc(C)cc3[C@H]1N(C1CCCCC1)C(=O)c1cc(OC)ccc12	.	.	.	77	/	28
CCOC(=O)[C@]12Cc3cc(Cl)ccc3[C@H]1N(C1CCCCC1)C(=O)c1cc(OC)ccc12	.	.	.	84	/	39
O=C(C1CC(c2ccc(Cl)c(Cl)c2)=NO1)N1CCC2(CC1)OCCO2 (stereo unspecified)	.	.	.	57	.	66
C/C(=N\N1CCCCC1c1cccnc1)c1c(O)n(C2CCCCC2)c(=S)[nH]c1=O (stereo unspecified)	.	.	.	70	.	.
CN1C(=O)C(=Cc2ccc(Sc3ccccc3)o2)C(=O)N(C)C1=S	.	.	.	.	.	/
COc1ccc(NC(=O)c2cn(CCC#N)nc2-c2ccc(OC)c(OC)c2)cc1	.	.	.	.	.	/
